The source of these data is ChEMBL document CHEMBL1148839, “Synthesis of new xanthone analogues and their biological activity test--cytotoxicity, topoisomerase II inhibition, and DNA cross-linking study” (Bioorg Med Chem Lett, 2007).

SMILES strings stand for the structures. pIC50: −log10 of the molar value. Bounds are passed on as bounds.

One experiment concerns HCT-116. The experiment is described as follows: Cytotoxicity against human HCT116 cells after 4 days by MTT assay. It counts as functional, cell-based. The following applies: HCT-116, 96 h. In a few lines: (§1)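 Cells from ATCC seeded at 2-4×10^4 per well, attached overnight in medium with 10% FBS, 37 °C, 5% CO2. On day 1 medium replaced with medium containing graded compound concentrations. On day 4 MTT added (final 0.5 mg/mL), 4 h further incubation, DMSO solubilization, absorbance at 570 nm. IC50 from four-parameter logistic fit; each value average of four experiments.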
On the technique in general: Tetrazolium assays rely on reduction of a dye to a coloured formazan, in cell work by metabolically active cells.

Another experiment has as its system MCF7. The experiment is described as follows: Cytotoxicity against human MCF7 cells after 4 days by MTT assay. It counts as functional, cell-based. The following applies: MCF7, 96 h. The gist of the method: as §1
For another experiment, the system named is MDA-MB-231. Description: Cytotoxicity against human MDA-MB-231 cells after 4 days by MTT assay. The settings on record: MDA-MB-231, 96 h. It counts as functional, cell-based. The gist of the method:
as §1

The test system of another experiment is HeLa. Description: Cytotoxicity against human HeLa cells after 4 days by MTT assay. The experiment is classed as functional, cell-based. The following applies: 96 h. The gist of the method: as §1
The test system of a further experiment is LNCaP. The experiment is described as follows: Cytotoxicity against human LnCap cells after 4 days by MTT assay. The experiment is classed as functional, cell-based. The settings on record: 96 h. The gist of the method:
as §1

Another experiment is filed under the species Homo sapiens. The experiment is described as follows: Inhibition of human topoisomerase 2-mediated DNA relaxation at 100 uM relative to etoposide. In a few lines:
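Relaxation assay: supercoiled pBR322 plasmid DNA (0.3 µg) incubated with 0.2 unit human topoisomerase II and compound (20 and 100 µM), 37 °C, 30 min. Etoposide as positive control. Inhibition ratio calculated from gel band densitometry.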

The subject of another experiment is Escherichia coli. The experiment is described as follows: Effect on pBR322 DNA cross linking activity after 1 hr. The gist of the method:
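Linearized pBR322 DNA (0.5 µg) incubated with compound at 0, 10, 50, 100, 200 µM for 1 h at room temperature in 10 mM Tris-HCl pH 7.5. Run on 1.2% alkaline agarose gel (40 mM NaOH, 1 mM EDTA running buffer), neutralized, ethidium bromide stained, UV visualized.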

As usually defined, the pIC50 is the negative decadic logarithm of the IC50, by convention in mol/L. A higher pIC50 goes with a small IC50. `COc1cccc2c(=O)c3c(O)cc(OCC(O)CBr)cc3oc12` (configuration not stated): the negative logarithm of the IC50 (pIC50) in the experiment on HCT-116 is under 4.00; in the experiment on MCF7, 4.01; in the experiment on MDA-MB-231, 4.00; in the experiment on HeLa, under 4.00; in the experiment on LNCaP, under 4.00.

Broadly, the inhibition is the change of the read-out against control, counted positive when it falls. Turning to `O=c1c2ccccc2oc2cc(OCC(O)CBr)cc(O)c12` (configuration not stated), the pIC50 in the experiment on HCT-116 is 4.77; in the experiment with MCF7 it was 4.27; in the experiment on MDA-MB-231, 4.12; in the experiment on HeLa, 4.01; with LNCaP, 4.19. For the same compound, the inhibition in the experiment listed under Homo sapiens came out at 57%.

`O=c1c2ccccc2oc2cc(OCC(O)CCl)cc(O)c12` (configuration not stated): the pIC50 in the experiment on HCT-116, in the experiment on MCF7, with MDA-MB-231, in the experiment on HeLa and in the experiment on LNCaP was under 4.00 in each case.

As to `O=c1c2ccccc2oc2cc(OCC3CO3)cc(OCC3CO3)c12` (configuration not stated), the pIC50 with HCT-116 is 4.99; in the experiment with MCF7, 5.49; with MDA-MB-231, 4.89; in the experiment on HeLa, 4.63; in the experiment on LNCaP, 5.05. Besides, the inhibition in the experiment listed under Homo sapiens stood at 100%. For the same compound, in the experiment on Escherichia coli, the Activity result was “Dose-dependent effect”.

As for `COc1cccc2c1C(=O)c1c(O)c3c(c(O)c1C2=O)C[C@@](O)(C(=O)CO)C[C@@H]3O[C@H]1C[C@H](N)[C@H](O)[C@H](C)O1` [DOXORUBICIN], the pIC50 in the experiment with HCT-116 was 5.11; in the experiment on MDA-MB-231, 4.75; in the experiment on HeLa, 5.48; with LNCaP it was 5.34.

As to `O=c1c2ccccc2oc2cc(OCC3CO3)cc(O)c12` (configuration not stated), the negative logarithm of the IC50 (pIC50) in the experiment with HCT-116 was 4.09; in the experiment with MCF7, 4.16; with MDA-MB-231, under 4.00; in the experiment on HeLa, 4.16; in the experiment on LNCaP, 4.03.

For the compound `COc1cccc2c(=O)c3c(O)cc(OCC(O)CCl)cc3oc12` (configuration not stated), the negative logarithm of the IC50 (pIC50) was 4.50 in the experiment with HCT-116; under 4.00 in the experiment on MCF7; 4.09 in the experiment on MDA-MB-231; 4.22 in the experiment with HeLa; under 4.00 with LNCaP.

For the compound `COc1cccc2c(=O)c3c(O)cc(OCC4CO4)cc3oc12` (configuration not stated), the pIC50 in the experiment on HCT-116, in the experiment with MCF7, with MDA-MB-231, in the experiment on HeLa and in the experiment with LNCaP was under 4.00 each time.
